Columns and labels:
[1] = target: T1, Serine/threonine-protein kinase TAO2 (Rattus norvegicus, UniProt Q9JLS3); experiment: Inhibition of rat TAOK2 (1 to 320 residues) expressed in Baculovirus/insect cell expression system assessed as remaining activity using MBP as substrate and [32P]ATP measured after 10 mins by Kinase-Glo assay
T1 sequence (Q9JLS3 whole entry): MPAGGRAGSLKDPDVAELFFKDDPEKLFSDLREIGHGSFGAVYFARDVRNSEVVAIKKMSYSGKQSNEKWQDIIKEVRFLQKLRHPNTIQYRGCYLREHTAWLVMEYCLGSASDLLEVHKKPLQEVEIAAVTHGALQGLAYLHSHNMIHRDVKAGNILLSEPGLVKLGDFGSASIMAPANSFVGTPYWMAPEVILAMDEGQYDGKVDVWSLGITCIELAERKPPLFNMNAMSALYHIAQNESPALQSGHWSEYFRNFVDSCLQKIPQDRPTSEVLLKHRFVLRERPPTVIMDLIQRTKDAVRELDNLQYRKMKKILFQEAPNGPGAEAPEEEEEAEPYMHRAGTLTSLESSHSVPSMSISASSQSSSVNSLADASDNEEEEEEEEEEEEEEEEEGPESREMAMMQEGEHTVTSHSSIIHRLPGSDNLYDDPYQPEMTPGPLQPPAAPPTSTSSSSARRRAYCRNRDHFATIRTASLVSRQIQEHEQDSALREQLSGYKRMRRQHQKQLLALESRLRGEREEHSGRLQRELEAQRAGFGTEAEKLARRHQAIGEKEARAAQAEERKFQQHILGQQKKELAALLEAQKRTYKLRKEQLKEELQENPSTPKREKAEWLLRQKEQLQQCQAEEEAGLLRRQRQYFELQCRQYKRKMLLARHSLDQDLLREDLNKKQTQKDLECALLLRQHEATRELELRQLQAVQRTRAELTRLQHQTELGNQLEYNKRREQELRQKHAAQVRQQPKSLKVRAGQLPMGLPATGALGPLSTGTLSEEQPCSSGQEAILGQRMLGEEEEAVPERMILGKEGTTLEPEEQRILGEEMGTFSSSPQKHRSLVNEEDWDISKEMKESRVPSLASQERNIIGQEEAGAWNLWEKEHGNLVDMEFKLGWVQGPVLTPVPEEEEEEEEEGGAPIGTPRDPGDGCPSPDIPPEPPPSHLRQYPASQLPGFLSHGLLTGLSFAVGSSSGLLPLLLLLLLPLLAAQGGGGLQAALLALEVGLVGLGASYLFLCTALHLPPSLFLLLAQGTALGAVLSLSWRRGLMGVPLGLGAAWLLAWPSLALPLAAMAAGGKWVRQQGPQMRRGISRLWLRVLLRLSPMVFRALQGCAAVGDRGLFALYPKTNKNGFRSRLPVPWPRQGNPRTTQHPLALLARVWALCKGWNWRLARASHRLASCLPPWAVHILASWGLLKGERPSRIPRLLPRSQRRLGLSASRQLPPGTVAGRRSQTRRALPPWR

[2] = target: MAP kinase p38 (Homo sapiens) (UniProt O15264+Q15759+Q16539+P53778); experiment: Binding affinity to p38 (unknown origin) assessed as change in melting temperature at 1 uM by SYPRO orange dye-based DSF analysis; assay type: protein assay
Method in brief: (§1)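 Differential scanning fluorimetry: each compound's melting-temperature shift (ΔTm, °C) was measured on the kinase protein. Compounds giving a TAOK2 ΔTm above 0.5 °C were also run against p38 and ASK1. Selectivity (ΔΔTm) was taken as the TAOK2 ΔTm minus the p38 or ASK1 ΔTm.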

[3] = target: T2, Mitogen-activated protein kinase kinase kinase 5 (Homo sapiens) (UniProt Q99683); experiment: Binding affinity to ASK1 (unknown origin) assessed as change in melting temperature at 1 uM by SYPRO orange dye-based DSF analysis; method in brief: as §1
T2 sequence (whole entry): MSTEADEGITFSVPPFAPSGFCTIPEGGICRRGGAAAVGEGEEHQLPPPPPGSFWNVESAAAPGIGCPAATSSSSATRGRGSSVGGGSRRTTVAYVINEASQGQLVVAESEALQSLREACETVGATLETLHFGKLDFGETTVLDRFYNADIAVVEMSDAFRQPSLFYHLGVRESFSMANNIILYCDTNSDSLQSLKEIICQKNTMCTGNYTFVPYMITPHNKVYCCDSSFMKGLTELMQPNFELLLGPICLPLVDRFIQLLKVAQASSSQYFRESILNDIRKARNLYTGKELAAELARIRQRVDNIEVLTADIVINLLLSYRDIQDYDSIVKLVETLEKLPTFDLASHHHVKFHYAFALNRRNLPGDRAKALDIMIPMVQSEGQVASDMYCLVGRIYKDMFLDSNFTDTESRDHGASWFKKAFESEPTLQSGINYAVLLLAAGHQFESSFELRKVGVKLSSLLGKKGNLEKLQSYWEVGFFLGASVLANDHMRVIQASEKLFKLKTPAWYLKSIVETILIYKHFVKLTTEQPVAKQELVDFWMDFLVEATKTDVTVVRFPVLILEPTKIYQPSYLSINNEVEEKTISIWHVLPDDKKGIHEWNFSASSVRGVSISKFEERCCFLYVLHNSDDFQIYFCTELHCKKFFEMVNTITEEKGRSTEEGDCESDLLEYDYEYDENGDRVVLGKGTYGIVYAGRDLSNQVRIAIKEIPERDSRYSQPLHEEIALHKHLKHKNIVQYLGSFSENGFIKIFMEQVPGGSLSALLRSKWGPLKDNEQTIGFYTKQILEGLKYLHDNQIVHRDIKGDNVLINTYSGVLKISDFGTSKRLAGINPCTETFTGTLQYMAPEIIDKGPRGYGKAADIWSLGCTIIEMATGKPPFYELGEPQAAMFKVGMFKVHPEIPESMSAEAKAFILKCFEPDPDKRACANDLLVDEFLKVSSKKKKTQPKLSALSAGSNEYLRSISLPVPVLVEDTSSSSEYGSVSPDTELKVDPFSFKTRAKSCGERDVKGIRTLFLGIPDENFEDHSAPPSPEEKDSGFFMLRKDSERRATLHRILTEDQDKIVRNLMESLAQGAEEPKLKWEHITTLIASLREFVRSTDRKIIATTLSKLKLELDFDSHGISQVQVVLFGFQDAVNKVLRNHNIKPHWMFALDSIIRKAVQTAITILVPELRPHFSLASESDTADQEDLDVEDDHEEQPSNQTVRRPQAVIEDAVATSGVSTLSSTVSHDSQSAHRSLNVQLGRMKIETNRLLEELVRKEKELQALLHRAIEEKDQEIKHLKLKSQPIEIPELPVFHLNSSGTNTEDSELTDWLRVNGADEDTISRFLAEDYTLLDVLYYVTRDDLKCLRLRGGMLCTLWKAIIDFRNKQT

[4] = target: T3, Serine/threonine-protein kinase TAO2 (Rattus norvegicus) (UniProt Q9JLS3); experiment: Binding affinity to rat TAOK2 (1 to 320 residues) expressed in Baculovirus/insect cell expression system assessed as change in melting temperature at 1 uM by SYPRO orange dye-based DSF analysis; method in brief: as §1
T3 sequence (whole entry): T1 sequence (Q9JLS3 whole entry)

In the case of `Cc1ccc(NCCCC(=O)N/N=C/c2cc(Br)cc(Br)c2O)cc1`, the IC50 [1] is reported as 6 µM, the ΔTm [2] is reported as 1.3 °C and the ΔTm [3] is reported as 1.2 °C. The ΔTm [4] was 1.6 °C.
In the case of `O=C(O)c1cc(-c2ccc(-c3ccccc3[N+](=O)[O-])o2)nc2ccc3ccccc3c12`, the IC50 [1] is reported as 3 µM, the ΔTm [2] is reported as 1.5 °C and the ΔTm [3] is reported as 1.7 °C. It also gave a ΔTm [4] of 2.2 °C.
`CCC(=O)Nc1nc(C)c(-c2csc(Nc3cc(OC)ccc3OC)n2)s1` gave a ΔTm [2] of 2.8 °C, a ΔTm [3] of 2.7 °C and a ΔTm [4] of 3 °C.
With `c1cc2[nH]c3c(c2c2nonc12)CCCC3` the IC50 [1] was 3 µM, the ΔTm [2] was 2 °C and the ΔTm [3] was 0 °C. For the same compound, the ΔTm [4] was 1.2 °C.
With `CCOCCCn1c(=S)[nH]c2cc(C(=O)NCC3COc4ccccc4O3)ccc2c1=O` (stereo not given) the IC50 [1] was 1.3 to 1.4 µM, the ΔTm [2] was 2 °C and the ΔTm [3] was 2.1 °C. It also gave a ΔTm [4] of 2 °C.
Work on `CS(=O)(=O)c1ccc2nc(NC(=O)CCCOc3ccc(Cl)cc3)sc2c1` yielded a ΔTm [2] of 2 °C, a ΔTm [3] of 1.2 °C and a ΔTm [4] of 1.3 °C.
Work on `Cc1ccc(C(=O)CSc2nnc(-c3ccncc3)[nH]2)c(C)c1` yielded an IC50 [1] of 5 µM, a ΔTm [2] of 0 °C and a ΔTm [3] of 0.4 °C. For the same compound, the ΔTm [4] was 0.7 °C.
For `O=C(NCC1COc2ccccc2O1)c1ccc(NC(=O)c2ccco2)cc1` (stereo not given), the IC50 [1] was 2 µM, the ΔTm [2] was 2.2 °C and the ΔTm [3] was 1.2 °C. For the same compound, the ΔTm [4] was 1.6 °C.
